{"source": "ChEMBL document CHEMBL5260818", "about": "“Anti-influenza activity of diazaadamantanes combined with monoterpene moieties” (Bioorg Med Chem Lett, 2017)", "key": {"[1]": {"assay": "Cytotoxicity against MDCK cells incubated for 48 hrs by MTT assay", "format": "toxicity, cell-based, Canis lupus familiaris", "settings": "dog", "summary_of_the_method": "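Uninfected MDCK cells were exposed to the dissolved compounds for 48 h at 36 °C, 5% CO2. Cells were washed twice with PBS, then given MTT ([…] in PBS) for 1 h. Formazan was dissolved in DMSO and OD read at 535 nm against concentration. Three parallels per concentration, and CC50 was calculated.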"}, "Influenza A virus [2]": {"test_system": "Influenza A virus", "assay": "Antiviral activity against Influenza A virus A/Puerto Rico/8/34 (H1N1) infected in MDCK cells assessed as inhibition of viral growth preincubated with cells for 1 hrs followed by compound addition and measured after 24 hrs by TCD titration based assay", "format": "functional, organism-based", "summary_of_the_method": "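Compounds dissolved in DMSO and diluted in MEM with 1 μg/ml trypsin, then added to MDCK cells for 1 h at 36 °C before infection (moi 0.01). Cultures were kept 24 h at 36 °C, 5% CO2. Supernatant virus progeny was grown in MDCK cells for 48 h, then titred by hemagglutination. Each concentration was run in triplicate, and IC50 was calculated.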"}, "[3]": {"assay": "Selectivity index, ratio of CC50 for cytotoxicity against MDCK cells to IC50 for antiviral activity against Influenza A virus A/Puerto Rico/8/34 (H1N1) infected in MDCK cells assessed as inhibition of viral growth", "format": "toxicity, cell-based", "settings": "dog, read-out: Ratio CC50/IC50", "summary_of_the_method": "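SI is CC50 (MTT, uninfected MDCK, 48 h) divided by IC50 (hemagglutination titre of progeny virus from MDCK cells infected at moi 0.01 after 1 h compound pre-incubation), both from triplicate concentration series.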"}, "Influenza A virus [4]": {"test_system": "Influenza A virus", "assay": "Antiviral activity against Influenza A virus A A/California/07/09 (H1N1)pdm09", "format": "functional, organism-based"}}}
{"molecule": "CC(CCCC(C)(C)O)CCNC1C2(C)CN3CN(C2)CC1(C)C3", "note": "(stereo unspecified)", "values": [{"measurement": "CC50 at 48 h", "setting": "[1]", "result": 979, "unit": "µM"}, {"measurement": "IC50", "setting": "Influenza A virus [2]", "result": 134, "unit": "µM"}, {"measurement": "selectivity ratio", "setting": "[3]", "result": 7}]}
{"molecule": "CC12CN3CC(C)(CN(C1)C3C1=CC[C@H]3C[C@@H]1C3(C)C)C2=O", "note": "(stereo partly specified)", "values": [{"measurement": "CC50 at 48 h", "setting": "[1]", "result": "> 1000", "unit": "µM"}, {"measurement": "IC50", "setting": "Influenza A virus [2]", "result": "> 1000", "unit": "µM"}]}
{"molecule": "CC12CN3CN(C1)CC(C)(C3)C2N", "note": "(stereo unspecified)", "values": [{"measurement": "CC50 at 48 h", "setting": "[1]", "result": "> 1820", "unit": "µM"}, {"measurement": "IC50", "setting": "Influenza A virus [2]", "result": 143, "unit": "µM"}, {"measurement": "selectivity ratio", "setting": "[3]", "result": "> 13"}]}
{"molecule": "CC(C)=CCCC(C)CCNC1C2CC3CC(C2)CC1C3", "note": "(stereo unspecified)", "values": [{"measurement": "IC50", "setting": "Influenza A virus [4]", "result": 18, "unit": "µM"}]}
{"molecule": "CC(C)=CCC/C(C)=C\\C1N2CC3(C)CN1CC(C)(C2)C3=O", "note": "(stereo unspecified)", "values": [{"measurement": "CC50 at 48 h", "setting": "[1]", "result": 242, "unit": "µM"}, {"measurement": "IC50", "setting": "Influenza A virus [2]", "result": "> 99", "unit": "µM"}, {"measurement": "selectivity ratio", "setting": "[3]", "result": 2}]}
{"molecule": "CC12CN3CC(C)(CN(C1)C3C1=CC(=O)[C@H]3C[C@@H]1C3(C)C)C2=O", "note": "(stereo partly specified)", "values": [{"measurement": "CC50 at 48 h", "setting": "[1]", "result": 907, "unit": "µM"}, {"measurement": "IC50", "setting": "Influenza A virus [2]", "result": 113, "unit": "µM"}, {"measurement": "selectivity ratio", "setting": "[3]", "result": 8}]}
{"molecule": "CC1=CC[C@@H](CC2N3CC4(C)CN2CC(C)(C3)C4=O)C1(C)C", "note": "(stereo partly specified)", "values": [{"measurement": "CC50 at 48 h", "setting": "[1]", "result": 533, "unit": "µM"}, {"measurement": "IC50", "setting": "Influenza A virus [2]", "result": "> 331", "unit": "µM"}, {"measurement": "selectivity ratio", "setting": "[3]", "result": "< 2"}]}
{"molecule": "CC(C)=CCCC(C)CC1N2CC3(C)CN1CC(C)(C2)C3=O", "note": "(stereo unspecified)", "values": [{"measurement": "CC50 at 48 h", "setting": "[1]", "result": 178, "unit": "µM"}, {"measurement": "IC50", "setting": "Influenza A virus [2]", "result": 66, "unit": "µM"}, {"measurement": "selectivity ratio", "setting": "[3]", "result": 3}]}
{"molecule": "CC(CCCC(C)(C)O)CC1N2CC3(C)CN1CC(C)(C2)C3=O", "note": "(stereo unspecified)", "values": [{"measurement": "CC50 at 48 h", "setting": "[1]", "result": "> 904", "unit": "µM"}, {"measurement": "IC50", "setting": "Influenza A virus [2]", "result": 260, "unit": "µM"}, {"measurement": "selectivity ratio", "setting": "[3]", "result": 3}]}
{"molecule": "CC(C)=CCCC(C)CCNC1C2(C)CN3CN(C2)CC1(C)C3", "note": "(stereo unspecified)", "values": [{"measurement": "CC50 at 48 h", "setting": "[1]", "result": 239, "unit": "µM"}, {"measurement": "IC50", "setting": "Influenza A virus [2]", "result": 8, "unit": "µM"}, {"measurement": "selectivity ratio", "setting": "[3]", "result": 30}]}
{"molecule": "CC12CN3CN(C1)CC(C)(C3)C2NCC1=CC[C@H]2C[C@@H]1C2(C)C", "note": "(stereo partly specified)", "values": [{"measurement": "CC50 at 48 h", "setting": "[1]", "result": 196, "unit": "µM"}, {"measurement": "IC50", "setting": "Influenza A virus [2]", "result": 64, "unit": "µM"}, {"measurement": "selectivity ratio", "setting": "[3]", "result": 3}]}
{"molecule": "CC(N)C12CC3CC(CC(C3)C1)C2", "note": "(stereo unspecified) [RIMANTADINE]", "values": [{"measurement": "IC50", "setting": "Influenza A virus [2]", "result": 42, "unit": "µM"}, {"measurement": "selectivity ratio", "setting": "[3]", "result": 8}]}
{"molecule": "CC(=O)[C@@H]1C[C@H](CC2N3CC4(C)CN2CC(C)(C3)C4=O)C1(C)C", "note": "(stereo partly specified)", "values": [{"measurement": "CC50 at 48 h", "setting": "[1]", "result": "> 943", "unit": "µM"}, {"measurement": "IC50", "setting": "Influenza A virus [2]", "result": "> 943", "unit": "µM"}]}
{"molecule": "CC(C)=CCC/C(C)=C\\CNC1C2(C)CN3CN(C2)CC1(C)C3", "note": "(stereo unspecified)", "values": [{"measurement": "CC50 at 48 h", "setting": "[1]", "result": "> 1040", "unit": "µM"}, {"measurement": "IC50", "setting": "Influenza A virus [2]", "result": "> 1040", "unit": "µM"}]}
